Tested on: MS2 coat protein
Assay: apparent Kd, MS2 coat protein; higher = weaker binding; RNA-MaP array; FMN 200 µM where present
Method in brief: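 Binding was read on Illumina sequencing-chip clusters where stalled E. coli RNA polymerase had transcribed each design. A titration of SNAP-549-labelled MS2 coat protein began at 0.7 or 1.5 nM and doubled to 3 µM, once without ligand and once with constant ligand, in 100 mM Tris-HCl pH 7.5, 80 mM KCl, 4 mM MgCl2, BSA, DTT, yeast tRNA and Tween-20. The apparent Kd is the median of filtered per-cluster binding-curve fits, based on green signal normalised to red-channel RNA signal and control-cluster median Fmax.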

[1] = designed as: OFF switch for flavin mononucleotide, no ligand
[2] = ligand present: flavin mononucleotide, designed as: OFF switch for flavin mononucleotide
[3] = designed as: ON switch for flavin mononucleotide, no ligand
[4] = ligand present: flavin mononucleotide, designed as: ON switch for flavin mononucleotide

Sequence	apparent Kd [1]	apparent Kd [2]	apparent Kd [3]	apparent Kd [4]
GUCACGAAUGUAGGAUAUCGAGUGGAUAACACUCGAGAAGGACAUGAGGAUCACCCAUGUACUAUGAAAGAUAAUAAACGUGAC	14.4 nM	20.4 nM		
GAUUUCUCAUGAGGAUAUGCUCGCAUUUCAAGAGCAGAAGGUAUGUCAUUAGACAUGAGGAUCACCCAUGUAGUUAAGAUUGAA			72 nM	44.7 nM
CCGGAAACGGGUAGCCAGACAUGAGGAUCACCCAUGUGAUCAGAGGAUAUGGAUCCUAAUUGGAUCCAGAAGGCUGUCAGCUAC			554 nM	74.8 nM
GGGCCGGUGGAGAAGGAGCUUGCGAAACGCAUGCUAGGAUAUCCACAUGAGGAUCACCCAUGUGGGAAUAUCUGAUUUUCGCAG	4.36 nM	4.84 nM		
CUUUUGGGAGGAUAUACAUGAGGAUCACCCAUGUGGUCGUGACCAAGUAAGCGCACUCGUAGAAGGCCCACGAC	66.7 nM	98 nM		
UUUGCAUUCCGAGGAUAUUCAUAUAAUAAAUACACAUGAGGAUCACCCAUGUGGCGAUAGCCUAGGGAGAAGGCGGUUUGCUUU			22.3 nM	24 nM
ACUAGAUGAGGAUAUGCAUGUUUUCAUGUUCUUCUAGAUUAACAUGAGGAUCACCCAUGUAGAAGGCGUCUUAU	19.4 nM	37.9 nM		
UACAUUUAACAGAAGGCGUUUAUAUUUAACUUACGAGGAUAUGUAUAACAUGAGGAUCACCCAUGUAACUUGGAUAGAAUAUCU			9.46 nM	8.32 nM
UUAUUCUAUAUAGGAUAUUGAUGCAAUUUACCUCAAGAAGGAUAUACAUGAGGAUCACCCAUGUUGGAUAGGGUUAGUUUGUUU			79.4 nM	76.5 nM
UGGCGGAGCAGAGGAUAUUACAUGAGGAUCACCCAUGUAUGAACCAAUAGCUGGAAACAGCAAUGUAAGAAGGCUGCUCCGACA	12.1 nM	176 nM		
UCUUAUUGCAAGGAUAUGCAAAUUAUUAUUAAAGCAGAAGGUGCAACAUGAGGAUCACCCAUGUUUCCGGGAAA	25.2 nM	104 nM		
AUUGUUUAUGUAGGAUAUGCCUGGCGUGCCUUCGCAGAAGGACAUGAGGAUCACCCAUGUAUUGCGGUCUGCGUUCAGAUCGCA	53.3 nM	67.2 nM		
AAAAGACAUGAGGAUCACCCAUGUAAAGACGUGGGAGGAUAUGUAUGGAAACCAGACUGUACAGAAGGCCUUUGUC			161 nM	52.4 nM
GGCGGUUUACAAGGAUAUUAGAAACAGACCAAAUAAGAAGGUGUUAUCUGGCAAUGCGAAAGCAGACAUGAGGAUCACCCAUGU			58.3 nM	57.1 nM
GCGAAGAACGAGAAGGCCACUACAUGAGGAUCACCCAUGUCGUGGAGUAUUGGAGGAUAUCGUUAGGCGUCUCAUGAGGACAUA	5.26 nM	5.69 nM		
GGUGGACAUGAGGAUCACCCAUGUGAGGAUAUCGGCUGGCUACUGGCUGACGGCUGCUCGAGAAGGCGCAUUGU	40 nM	73.6 nM		
UCUGUCGUUGUGAGGAUAUGCCCAAAUAAAAGCGGGCAGAAGGCACAUGAGGAUCACCCAUGUCCUGCGGUUUU	21.4 nM	237 nM		
UUAACAUGAGGAUCACCCAUGUAUAGAUCGGUUAAUAGAAGUGAGGAUAUGCUUAAAUUCAGGUAGCAGAAGGCACUGGGUACU			26.9 nM	29.9 nM

Sequence	apparent Kd [1]	apparent Kd [2]	apparent Kd [3]	apparent Kd [4]
UGAAACUACGAGAAGGACAUGUGGUCCUUCAGUUACAUGAGGAUCACCCAUGUAGGAUAUCGUAGUUUCAGGAUCGUGAGAUCA	34.7 nM	14.6 nM		
GCAUCACAUGAGGAUCACCCAUGUCUUCGGAGUCGAGGAUAUGGUCACUGUAAACAGUGGCCAGAAGGCGAGGUGC			67.6 nM	38.3 nM
AUCAUGUGAGGAUAUAAAAUGAAUAUAAAUUAUUAUCUUGAUUAGAAGGCACAUGAGGAUCACCCAUGUCUGAA	32.5 nM	39.2 nM		
GCACUUAAAAUUGAACCGUUUCGAACAUGAGGAUCACCCAUGUAGGAUAUGCUAAAAGUUGUGAUGCAGAAGGACAAUAAGUGC	6.82 nM	6.67 nM		
UUGCCUCAGAACAUGAGGAUCACCCAUGUGCUGCGGGCAACGUAGGAUAUGAUGGUGUGACACCGUCAGAAGGAUGAUGGUACC			5.97 nM	6.05 nM
UCUGCCGCCGUGAGGAUAUGCCCGCGAAAACGCGGGCAGAAGGCACAUGAGGAUCACCCAUGUCCCGCGGUUUU	16.1 nM	36.7 nM		
GCAGGCUUCGAGAAGGACAUGAGGAUCACCCAUGUGCGUGUGAAGCAGCCGUGAGGCUGCAUCAUGUAGGAUAUCGGAGUCUGC	70.8 nM	573 nM		
CGUAACUGCAUAGGAUAUUGAUACAUGAGGAUCACCCAUGUUUUUGGGAUUAGUAAUAUAUUAAGCAAGAAGGAUGGAGUUACG			74.2 nM	39.9 nM
GCCUCACAUGAGGAUCACCCAUGUCAGGAUAUCUCGUGCGCAGUAAUUAUCUGGCUAAAGAGAAGGGACAUUAA	47 nM	99 nM		
GCACAUGAUACAGGAUAUGUUUUGGAUUUUAUAUUCAGUUAUAUAAUAUUUACAGAAGGGUAUACAUGAGGAUCACCCAUGUGC	61.1 nM	30.8 nM		
CGCACUAUACAUGAGGAUCACCCAUGUUAAUAUGAGAUAGUCAGAAGGCAUUGUUUGAGAAAUUAUGAGGAUAUGAAUAGUGCG			100 nM	23.7 nM
CAAGGCGUUGACCGACUCCAGACAUGAGGAUCACCCAUGUAGAAGGAUAUGUACCGCACCCUUGGACAGAAGGUCUACUGGGUU	17 nM	38.9 nM		
CUGCCCAGUGUGAGGAUAUACAAAGGAAUUCCUUGGUAGAAGGCACAUGAGGAUCACCCAUGUGACUCGCGGUA	20.6 nM	52.7 nM		
GAAUAUUCGUGGUACAUGAGGAUCACCCAUGUGUCUUUACAUGAGGAUAUGGAUUCUAAUUGGAUCCAGAAGGCAUGAAUAUUC			75.5 nM	31.2 nM
UACAGACAUGAGGAUCACCCAUGUGAGGAUAUCGAUAACGAUAACAUAAUAUAAACGGCGAGAAGGCACAGCAU	31.7 nM	34.9 nM		
GCUGCAUGCAGAGGAUAUAUAACAUGAGGAUCACCCAUGUUAAUAAUAUGGAUAAACCAGAUAGUAUAGAAGGCUGCAUGCAGC	19.5 nM	23.8 nM		
AGGGUAGACGUAGGAUAUACGGAAUGAAUGAAAGUAGAAGGAUGACAUGAGGAUCACCCAUGUGAAAUGAAAUGAUGAAGGGUG	579 nM	510 nM		
ACAAAAGUUGAUCCUCGCUACAUGAGGAUCACCCAUGUAAUGGAGGAUAUGCAGCAACAAAACUCGCAGAAGGCCAUUUGCUGG	52.5 nM	30.5 nM		
